Data from ChEMBL document CHEMBL1128487, “Reduced-size antagonists of luteinizing hormone-releasing hormone active in vitro” (1995).
Square brackets hold non-standard residues; d marks the D form. Peptide text beside a SMILES is read from it. * marks the point of attachment. ξ: configuration not given here. 2Nal = N[C@@H](Cc1ccc2ccccc2c1)C(=O)O; ξLys(iPr) = CC(C)NCCCCC(N)C(=O)O; Picolinoyl = O=C(c1ccccn1)*; ξR = N=C(N)NCCCC(N)C(=O)O

Key:
Rattus norvegicus [1] = experiment: In vivo anti-ovulatory activity (AOA) against LHRH was determined at a dose of 10 ug in 6 rats; type: functional
Outline: (§1)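 Female 4-day cycling rats received a single subcutaneous injection of analog in corn oil between 12 and 12:30 p.m. Ova were counted on estrus. Activity is given as the number of ovulating rats over the total rats at each dose.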

[2] = target: T1, Gonadotropin-releasing hormone receptor (Rattus norvegicus) (UniProt P30969); experiment: In vitro inhibition of LH release in rat pituitary cells at a dose of 1 ug of analogue and 1 ng of LHRH.; type: functional, cell-based; details: Pituitary gland cell
T1 sequence (whole entry): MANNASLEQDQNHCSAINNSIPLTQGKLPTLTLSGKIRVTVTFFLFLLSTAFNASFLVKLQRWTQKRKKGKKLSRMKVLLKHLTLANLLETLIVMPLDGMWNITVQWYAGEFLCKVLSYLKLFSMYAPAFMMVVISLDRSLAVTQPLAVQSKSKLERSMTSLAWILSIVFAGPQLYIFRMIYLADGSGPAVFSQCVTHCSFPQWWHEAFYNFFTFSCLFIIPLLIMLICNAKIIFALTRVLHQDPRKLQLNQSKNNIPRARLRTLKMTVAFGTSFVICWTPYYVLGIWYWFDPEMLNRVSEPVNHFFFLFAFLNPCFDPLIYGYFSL
Outline: (§2)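 Anterior pituitaries from female Sprague-Dawley rats (240-260 g, 18 rats) were minced and dispersed in Gey's solution with trypsin, DNase I and LBBI. Cells were plated in DMEM with 0.45% glucose, 25 mM HEPES, serum, T and 100 nM dexamethasone at about 3.0 × 10^5 cells/mL and cultured 4 days at 37 °C in 8% CO2. Cells were then exposed to antagonist plus 1 ng LHRH in Gey's solution with 0.3% glucose for 2 h. LH in the medium was measured by RIA as ng/mL of RP-3.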

Rattus norvegicus [3] = species: Rattus norvegicus; experiment: In vitro inhibition of LH release in rat pituitary cells at a dose of 1 ng LHRH in absence of the compound.; type: functional, Pituitary gland cell; parameters: unit: ng/mL; outline: as §2
Rattus norvegicus [4] = experiment: In vivo anti-ovulatory activity (AOA) against LHRH was determined at a dose of 1000 ug in 6 rats; type: functional; outline: as §1
[5] = target: T1, Gonadotropin-releasing hormone receptor (Rattus norvegicus); experiment: In vitro inhibition of LH release was determined in rat pituitary cells at a dose of 0.3 ug of analogue and 1 ng of LHRH; type: functional, cell-based; details: Pituitary gland cell; outline: as §2
[6] = target: T1, Gonadotropin-releasing hormone receptor (Rattus norvegicus); experiment: In vitro inhibition of LH release was determined in rat pituitary cells at a dose of 0.03 ug of analogue and 1 ng of LHRH; type: functional, cell-based; details: Pituitary gland cell; outline: as §2
Rattus norvegicus [7] = experiment: In vivo anti-ovulatory activity (AOA) against LHRH was determined at a dose of 100 ug in 6 rats; type: functional; outline: as §1
[8] = target: T1, Gonadotropin-releasing hormone receptor (Rattus norvegicus); experiment: In vitro inhibition of LH release was determined in rat pituitary cells at a dose of 0.1 ug of analogue and 1 ng of LHRH; type: functional, cell-based; details: Pituitary gland cell; outline: as §2
[9] = target: T1, Gonadotropin-releasing hormone receptor (Rattus norvegicus); experiment: In vitro antagonistic activity against LH release in rat pituitary cells for control.; type: functional, cell-based; details: Pituitary gland cell; outline: as §2
Rattus norvegicus [10] = experiment: In vivo anti-ovulatory activity (AOA) against LHRH was determined at a dose of 1000 ug in 9 rats; type: functional; outline: as §1
[11] = target: T1, Gonadotropin-releasing hormone receptor (Rattus norvegicus); experiment: In vitro inhibition of LH release was determined in rat pituitary cells at a dose of 10 ug of analogue and 1 ng of LHRH; type: functional, cell-based; details: Pituitary gland cell; outline: as §2
[12] = target: T1, Gonadotropin-releasing hormone receptor (Rattus norvegicus); experiment: In vitro inhibition of LH release determined in rat pituitary cells at a dose of 3 ug of analogue and 1 ng of LHRH; type: functional, cell-based; details: Pituitary gland cell; outline: as §2
[13] = target: T1, Gonadotropin-releasing hormone receptor (Rattus norvegicus); experiment: In vitro inhibition of LH release was determined in rat pituitary cells at a dose of 100 ug of analogue and 1 ng of LHRH; type: functional, cell-based; details: Pituitary gland cell; outline: as §2
[14] = target: T1, Gonadotropin-releasing hormone receptor (Rattus norvegicus); experiment: In vitro inhibition of LH release was determined in rat pituitary cells at a dose of 30 ug of analogue and 1 ng of LHRH; type: functional, cell-based; details: Pituitary gland cell; outline: as §2
Rattus norvegicus [15] = experiment: In vivo anti-ovulatory activity (AOA) against LHRH was determined at a dose of 1 ug in 6 rats; type: functional; outline: as §1

SMILES | AOA (Rattus norvegicus [1]) | Activity [2] | Activity (Rattus norvegicus [3]) | AOA (Rattus norvegicus [4]) | Activity [5] | Activity [6] | AOA (Rattus norvegicus [7]) | Activity [8] | Activity [9] | AOA (Rattus norvegicus [10]) | Activity [11] | Activity [12] | Activity [13] | Activity [14] | AOA (Rattus norvegicus [15])
CC(=O)N[C@H](Cc1ccc2ccccc2c1)C(=O)N[C@H](Cc1cccnc1)C(=O)N[C@@H](CO)C(=O)N[C@@H](Cc1ccc(O)cc1)C(=O)N[C@H](Cc1ccc2ccccc2c1)C(=O)N[C@@H](CC(C)C)C(=O)N[C@@H](CCCN=C(N)N)C(=O)N1CCC[C@H]1C(=O)N[C@H](C)C(N)=O | 6 | 3 | 149 | 4 | 6 | 28 | 6 | 14 | 3.8 | – | – | – | – | – | –
CCNC(=O)[C@@H]1CCCN1C(=O)[C@H](CCCN=C(N)N)NC(=O)[C@H](CC(C)C)NC(=O)[C@@H](Cc1ccc2ccccc2c1)NC(=O)[C@H](Cc1ccc(O)cc1)NC(=O)[C@H](CO)NC(=O)[C@@H](Cc1ccc2ccccc2c1)NC(C)=O | – | 3 | 153 | – | 4 | 45 | 6 | 5 | 3.2 | 2 | – | – | – | – | –
CC(=O)N[C@@H](Cc1ccc2ccccc2c1)C(=O)N[C@@H](CCCCNC(=O)c1ccccn1)C(=O)NC(CCCCNC(C)C)C(=O)N1CCC[C@H]1C(N)=O (some centres not stated) (Ac-[2Nal]K(Picolinoyl)[ξLys(iPr)]P-NH2) | – | 186 | 153 | – | – | – | – | – | 3.5 | – | 144 | 150 | 118 | 128 | –
CC(=O)N[C@@H](Cc1ccc2ccccc2c1)C(=O)N[C@@H](CCCCNC(=O)c1ccccn1)C(=O)NC(CCCN=C(N)N)C(=O)N1CCC[C@H]1C(N)=O (some centres not stated) (Ac-[2Nal]K(Picolinoyl)[ξR]P-NH2) | – | 148 | 153 | – | – | – | – | – | 3.5 | – | 132 | 145 | 63 | 136 | –
CC(=O)N[C@@H](Cc1ccc2ccccc2c1)C(=O)N[C@@H](CC(C)C)C(=O)N[C@@H](CCCN=C(N)N)C(=O)N[C@@H](C)C(N)=O (Ac-[2Nal]LRA-NH2) | – | 145 | 155 | – | – | – | – | – | 3.5 | – | 116 | 136 | 49 | 87 | –
CCNC(=O)[C@@H]1CCCN1C(=O)[C@H](CCCN=C(N)N)NC(=O)[C@H](CC(C)C)NC(=O)[C@H](Cc1ccc2ccccc2c1)NC(C)=O (Ac-[2Nal]LRP-NHEt) | – | 148 | 145 | – | – | – | – | – | 3.1 | – | 88 | 120 | 9 | 25 | –
CC(=O)N[C@@H](Cc1ccc2ccccc2c1)C(=O)N[C@@H](Cc1ccc(O)cc1)C(=O)N[C@@H](Cc1ccc2ccccc2c1)C(=O)N[C@@H](CCCN=C(N)N)C(=O)N[C@@H](C)C(N)=O (Ac-[2Nal]Y[2Nal]RA-NH2) | – | 142 | 156 | – | – | – | – | – | 2.3 | – | 121 | 135 | 21 | 66 | –
CCNC(=O)[C@@H]1CCCN1C(=O)[C@H](CCCN=C(N)N)NC(=O)[C@H](CC(C)C)NC(=O)[C@H](Cc1ccc2ccccc2c1)NC(=O)[C@H](Cc1ccc2ccccc2c1)NC(C)=O (Ac-[2Nal][2Nal]LRP-NHEt) | – | 145 | 156 | – | – | – | – | – | 2.3 | – | 147 | 158 | 98 | 122 | –
CC(=O)NC(Cc1ccc2ccccc2c1)C(=O)N[C@@H](CCCCNC(=O)c1ccccn1)C(=O)N[C@@H](CCCN=C(N)N)C(=O)NC(C)C(N)=O (single isomer, unassigned) | – | 147 | 156 | – | – | – | – | – | 2.3 | – | 75 | 145 | 8 | 26 | –
CC(=O)NC(Cc1ccc2ccccc2c1)C(=O)N[C@@H](Cc1ccc(Cl)cc1)C(=O)N[C@@H](Cc1cccnc1)C(=O)N[C@@H](CO)C(=O)N[C@@H](Cc1ccc(O)cc1)C(=O)NC(Cc1ccc2ccccc2c1)C(=O)N[C@@H](CC(C)C)C(=O)N[C@@H](CCCN=C(N)N)C(=O)N1CCC[C@H]1C(=O)N[C@H](C)C(N)=O (stereo in doubt) | 0 | 4 | 149 | – | 4 | 8 | – | 4 | 3.8 | – | – | – | – | – | 5
CC(=O)NC(Cc1ccc2ccccc2c1)C(=O)N[C@@H](Cc1ccc(Cl)cc1)C(=O)N[C@@H](CO)C(=O)N[C@@H](Cc1ccc(O)cc1)C(=O)NC(Cc1ccc2ccccc2c1)C(=O)N[C@@H](CC(C)C)C(=O)N[C@@H](CCCN=C(N)N)C(=O)N1CCC[C@H]1C(=O)N[C@H](C)C(N)=O (stereo in doubt) | – | 6 | 149 | 6 | 14 | 39 | 6 | 29 | 3.8 | – | – | – | – | – | –
CC(=O)NC(Cc1ccc2ccccc2c1)C(=O)N[C@@H](CO)C(=O)N[C@@H](Cc1ccc(O)cc1)C(=O)NC(Cc1ccc2ccccc2c1)C(=O)N[C@@H](CC(C)C)C(=O)N[C@@H](CCCN=C(N)N)C(=O)N1CCC[C@H]1C(=O)N[C@H](C)C(N)=O (stereo in doubt) | – | 7 | 236 | 6 | 12 | – | 6 | 37 | 5.3 | – | – | 3 | – | – | –
CC(=O)N[C@@H](Cc1ccc2ccccc2c1)C(=O)NC(CCCCNC(=O)c1ccccn1)C(=O)N[C@@H](CCCCNC(=O)c1ccccn1)C(=O)NC(CCCN=C(N)N)C(=O)NC(C)C(N)=O (stereo in doubt) | – | 145 | 156 | – | – | – | – | – | 2.3 | – | 142 | 158 | 64 | 105 | –
